Values after ≈ are worked out from the molar mass of the structure shown.
Columns and labels:
Type in all cases: functional
Eimeria tenella [1] = assay: In vitro inhibitory activity against Eimeria tenella in embryonic chick liver cells.
Procedure, shortened: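 E. tenella, Weybridge strain, grown in vitro in embryonic chick liver cells.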

Eimeria tenella [2] = assay: In vivo anti-coccidial activity expressed as number of the chicks cleared of Eimeria tenella lesions out of a group of five, at 50 ppm in the diet.
Procedure, shortened: (§1)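 Week-old chicks, given compound in the diet. E. tenella (Weybridge strain) infection given together with E. acervulina (Ongar strain).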

Eimeria tenella [3] = assay: In vivo anti-coccidial activity expressed as number of the chicks cleared of Eimeria tenella lesions out of a group of five, at 200 ppm in the diet.; procedure, shortened: as §1
Eimeria tenella [4] = assay: In vivo anti-coccidial activity expressed as number of the chicks cleared of Eimeria tenella lesions out of a group of five, at 25 ppm in the diet.; procedure, shortened: as §1
Eimeria tenella [5] = assay: In vivo anti-coccidial activity expressed as number of the chicks cleared of Eimeria tenella lesions out of a group of five, at 400 ppm in the diet.; procedure, shortened: as §1
Eimeria tenella [6] = assay: In vivo anti-coccidial activity expressed as number of the chicks cleared of Eimeria tenella lesions out of a group of five, at 100 ppm in the diet.; procedure, shortened: as §1
Eimeria tenella [7] = assay: In vivo anti-coccidial activity expressed as number of the chicks cleared of Eimeria tenella lesions out of a group of five, at 300 ppm in the diet.; procedure, shortened: as §1
Eimeria tenella [8] = assay: In vivo anti-coccidial activity expressed as number of the chicks cleared of Eimeria tenella lesions out of a group of five, at 200 ppm in the diet;one chick out of 5 died and contained lesions due to the parasite.
Eimeria tenella [9] = assay: In vivo anti-coccidial activity expressed as number of the chicks cleared of Eimeria tenella lesions out of a group of five, at 25 ppm in the diet;At 12.5 ppm, no chicks were cleared.; procedure, shortened: as §1
Eimeria tenella [10] = assay: In vivo anti-coccidial activity expressed as number of the chicks cleared of Eimeria tenella lesions out of a group of five, at 12.5 ppm in the diet.; procedure, shortened: as §1
Eimeria tenella [11] = assay: In vivo anti-coccidial activity expressed as number of the chicks cleared of Eimeria tenella lesions out of a group of five, at 25 ppm in the diet;At 12.5 p.p.m. no chicks were cleared.; procedure, shortened: as §1
Eimeria tenella [12] = assay: In vivo anti-coccidial activity expressed as number of the chicks cleared of Eimeria tenella lesions out of a group of five, at 200 ppm in the diet;one chick out of a group of 5 died and contained lesions due to the parasite.

| SMILES | MIC (Eimeria tenella [1]) | Activity (Eimeria tenella [2]) | Activity (Eimeria tenella [3]) | Activity (Eimeria tenella [4]) | Activity (Eimeria tenella [6]) | other results |
| --- | --- | --- | --- | --- | --- | --- |
| CC(=O)OC[C@H]1O[C@@H](n2ncc3c(SC/C=C/c4ccccc4)ncnc32)[C@H](OC(C)=O)[C@@H]1OC(C)=O | 1.25 µg/mL (≈ 2.37 µM) | 5 | 5 | 1 |  |  |
| OC[C@H]1OC(n2ncc3c(SC/C=C/c4ccc(Cl)c(Cl)c4)ncnc32)[C@H](O)[C@@H]1O (stereo partly drawn) | 0.31 µg/mL (≈ 0.66 µM) |  | 2 |  |  |  |
| OC[C@H]1OC(n2ncc3c(SC/C=C/c4cccc(O)c4)ncnc32)[C@H](O)[C@@H]1O (stereo partly drawn) | 20 µg/mL (≈ 48 µM) |  |  |  |  | Activity (Eimeria tenella [5]): 0 |
| C/C=C/CSc1ncnc2c1cnn2C1O[C@H](CO)[C@@H](O)[C@H]1O (stereo partly drawn) | 0.019 µg/mL (≈ 0.0561 µM) | 0 | 5 | 0 | 4 |  |
| OC[C@H]1OC(n2ncc3c(S)ncnc32)[C@H](O)[C@@H]1O (stereo partly drawn) | 0.31 µg/mL (≈ 1.09 µM) |  | 2 |  |  |  |
| COc1ccccc1/C=C/CSc1ncnc2c1cnn2C1O[C@H](CO)[C@@H](O)[C@H]1O (stereo partly drawn) | 1.25 µg/mL (≈ 2.9 µM) |  |  |  |  | Activity (Eimeria tenella [7]): 1 |
| OC[C@H]1OC(n2ncc3c(SC/C=C/c4cccc(C(F)(F)F)c4)ncnc32)[C@H](O)[C@@H]1O (stereo partly drawn) | 5 µg/mL (≈ 10.7 µM) |  |  |  |  | Activity (Eimeria tenella [8]): 1 |
| COc1cc(/C=C/CSc2ncnc3c2cnn3C2O[C@H](CO)[C@@H](O)[C@H]2O)cc(OC)c1OC (stereo partly drawn) | 0.31 µg/mL (≈ 0.632 µM) |  | 5 |  | 2 | Activity (Eimeria tenella [5]): 5 |
| C=CCSc1ncnc2c1cnn2C1O[C@H](CO)[C@@H](O)[C@H]1O (stereo partly drawn) | 0.019 µg/mL (≈ 0.0586 µM) | 2 | 5 | 1 | 5 |  |
| OC[C@H]1OC(n2ncc3c(SC/C=C/C=C/c4ccccc4)ncnc32)[C@H](O)[C@@H]1O (stereo partly drawn) | 0.019 µg/mL (≈ 0.0445 µM) | 5 | 5 | 1 |  |  |
| OC[C@H]1OC(n2ncc3c(SC/C=C\c4ccccc4)ncnc32)[C@H](O)[C@@H]1O (stereo partly drawn) | > 20 µg/mL | 0 |  |  | 0 | Activity (Eimeria tenella [9]): 0 |
| O=P(O)(O)OC[C@H]1OC(n2ncc3c(SC/C=C/c4ccccc4)ncnc32)[C@H](O)[C@@H]1O (stereo partly drawn) | 0.012 µg/mL (≈ 0.025 µM) | 5 | 5 | 5 | 5 | Activity (Eimeria tenella [10]): 0 |
| COc1ccc(/C=C/CSc2ncnc3c2cnn3C2O[C@H](CO)[C@@H](O)[C@H]2O)cc1 (stereo partly drawn) | 1.25 µg/mL (≈ 2.9 µM) |  |  |  |  | Activity (Eimeria tenella [7]): 2 |
| OC[C@H]1OC(n2ncc3c(SCC#Cc4ccccc4)ncnc32)[C@H](O)[C@@H]1O (stereo partly drawn) | 0.019 µg/mL (≈ 0.0477 µM) | 0 | 5 | 1 | 2 |  |
| OC[C@H]1OC(n2ncc3c(SC/C=C/c4ccc(Cl)cc4)ncnc32)[C@H](O)[C@@H]1O (stereo partly drawn) | 0.31 µg/mL (≈ 0.713 µM) | 0 | 5 | 0 | 5 |  |
| OC[C@H]1OC(n2ncc3c(SC/C=C/c4ccccc4)ncnc32)[C@H](O)[C@@H]1O (stereo partly drawn) | 0.078 µg/mL (≈ 0.195 µM) | 5 | 5 |  | 5 | Activity (Eimeria tenella [11]): 5 |
| OC[C@H]1OC(n2ncc3c(SC/C=C/c4cccc(Br)c4)ncnc32)[C@H](O)[C@@H]1O (stereo partly drawn) | 5 µg/mL (≈ 10.4 µM) | 4 | 5 | 1 | 5 |  |
| Cc1ccc(/C=C/CSc2ncnc3c2cnn3C2O[C@H](CO)[C@@H](O)[C@H]2O)cc1 (stereo partly drawn) | 5 µg/mL (≈ 12.1 µM) |  |  |  |  | Activity (Eimeria tenella [12]): 0 |
| OC[C@H]1OC(n2ncc3c(SC/C=C/c4ccc(OCc5ccccc5)cc4)ncnc32)[C@H](O)[C@@H]1O (stereo partly drawn) | 1.25 µg/mL (≈ 2.47 µM) | 0 | 5 | 1 | 2 |  |
| OC[C@H]1OC(n2ncc3c(SC/C=C/c4ccc(Cl)cc4Cl)ncnc32)[C@H](O)[C@@H]1O (stereo partly drawn) | 1.25 µg/mL (≈ 2.66 µM) |  | 2 |  |  |  |

— ChEMBL document CHEMBL1122376, “Pyrazolo[3,4-d]pyrimidine ribonucleosides as anticoccidials. 3. Synthesis and activity of some nucleosides of 4-[(arylalkenyl)thio]pyrazolo[3,4-d]pyrimidines” (1983)
